From ChEMBL document CHEMBL2440049, “A structurally simplified analogue of geldanamycin exhibits neuroprotective activity” (ACS Med Chem Lett, 2013)
The source made the active and inactive calls. No cut-off for these calls is given here.

Columns and labels:
BT-474 [1] = assay: Cytotoxicity against human BT474 cells at 0.05 to 0.25 uM after 48 hrs by WST-1 assay; format: cell-based; conditions: bt-474, 48 h
[2] = Cytotoxicity against human Friedreich's ataxia lymphocytes at 0.05 to 0.25 uM after 48 hrs by WST-1 assay
Homo sapiens [3] = organism: Homo sapiens; assay: Antioxidant activity in human Friedreich's ataxia lymphocytes assessed as suppression of DEM-induced lipid peroxidation after overnight incubation by flow cytometric analysis; format: functional
Summary of the method: (§1)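 FRDA lymphocytes treated with compound at 1, 5 or 10 μM, then stressed with DEM. Lipid peroxidation probed with C11-BODIPY581/591; oxidized green fluorescence, median intensity, measured by flow cytometry and compared with untreated control. Results given as % scavenging activity; mean ± SEM, n = 3.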

Homo sapiens [4] = organism: Homo sapiens; assay: Antioxidant activity in human Friedreich's ataxia lymphocytes assessed as suppression of DEM-induced lipid peroxidation at 5 uM after overnight incubation by flow cytometric analysis relative to untreated control; format: functional; summary of the method: as §1
[5] = Cytoprotective activity in human Friedreich's ataxia lymphocytes assessed as reduction in DEM-induced oxidative stress at 2.5 uM preincubated for 16 hrs prior to DEM-stimulation measured after 6 hrs by trypan blue exclusion assay relative to untreated control; format: functional; design: scale not given: the % may be the effect or the level left
Summary of the method: (§2)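 FRDA lymphocytes treated with compound at 0.1–5 μM, then oxidatively stressed with diethyl maleate to deplete glutathione. Viability set to 100% for untreated cells. Mean ± SEM of three independent experiments run in duplicate.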

[6] = Cytoprotective activity in human Friedreich's ataxia lymphocytes assessed as reduction in DEM-induced oxidative stress at 0.5 uM preincubated for 16 hrs prior to DEM-stimulation measured after 6 hrs by trypan blue exclusion assay relative to untreated control; format: functional; design: scale not given: the % may be the effect or the level left; summary of the method: as §2
[7] = Cytoprotective activity in human Friedreich's ataxia lymphocytes assessed as reduction in DEM-induced oxidative stress at 5 uM preincubated for 16 hrs prior to DEM-stimulation measured after 6 hrs by trypan blue exclusion assay relative to untreated control; format: functional; design: scale not given: the % may be the effect or the level left; summary of the method: as §2
Homo sapiens [8] = organism: Homo sapiens; assay: Antioxidant activity in human Friedreich's ataxia lymphocytes assessed as suppression of DEM-induced ROS production at 5 to 10 uM preincubated for 16 hrs prior to DEM-stimulation measured after 80 mins by flow cytometric analysis; format: functional
Summary of the method: (§3)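 FRDA lymphocytes pretreated 16 h with compound (5 and 10 μM), then 5 mM diethyl maleate for 80 min to deplete glutathione. Cells washed, resuspended in PBS with 20 mM glucose, loaded with 10 μM DCFH-DA for 20 min. DCF fluorescence read by flow cytometry, 488 nm excitation, 530 ± 15 nm emission, 10,000 events. Expressed as % ROS scavenging; mean ± SEM, n = 3.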

Homo sapiens [9] = organism: Homo sapiens; assay: Cytoprotective activity in DEM-stimulated human Friedreich's ataxia lymphocytes assessed as cells with intact mitochondrial membrane potential at 5 uM preincubated for 16 hrs prior to DEM-stimulation measured after 140 mins by TMRM dye-based flow cytometric analysis (reference value: 92%); format: functional
[10] = Cytoprotective activity in human Friedreich's ataxia lymphocytes assessed as reduction in DEM-induced oxidative stress at 0.1 uM preincubated for 16 hrs prior to DEM-stimulation measured after 6 hrs by trypan blue exclusion assay relative to untreated control; format: functional; design: scale not given: the % may be the effect or the level left; summary of the method: as §2
Homo sapiens [11] = organism: Homo sapiens; assay: Antioxidant activity in human Friedreich's ataxia lymphocytes assessed as suppression of DEM-induced lipid peroxidation at 1 uM after overnight incubation by flow cytometric analysis relative to untreated control; format: functional; summary of the method: as §1
Homo sapiens [12] = organism: Homo sapiens; assay: Antioxidant activity in human Friedreich's ataxia lymphocytes assessed as suppression of DEM-induced lipid peroxidation at 10 uM after overnight incubation by flow cytometric analysis relative to untreated control; format: functional; summary of the method: as §1
Homo sapiens [13] = organism: Homo sapiens; assay: Cytoprotective activity in BSO-stimulated human Friedreich's ataxia fibroblasts assessed as preservation of mitochondrial membrane potential at 5 uM after 12 hrs by JC-1 dye-based Zeiss fluorescent microscopic analysis
[14] = Cytotoxicity against DEM-stimulated human Friedreich's ataxia lymphocytes assessed as effect on intracellular glutathione concentration at 1 to 10 uM; format: cell-based
Homo sapiens [15] = organism: Homo sapiens; assay: Antioxidant activity in human Friedreich's ataxia lymphocytes assessed as suppression of DEM-induced ROS production preincubated for 16 hrs prior to DEM-stimulation measured after 80 mins by flow cytometric analysis; format: functional; summary of the method: as §3
[16] = biological target: Heat shock protein HSP 90-beta (Homo sapiens) (UniProt P08238); assay: Inhibition of HSP90 in human BT474 cells expressing HER2 assessed as increase in HSP90 protein level at 0.5 to 5 uM after 24 hrs by chemiluminescence assay; format: cell-based; conditions: BT-474
BT-474 [17] = assay: Cytotoxicity against human BT474 cells at 5 to 20 uM after 48 hrs by WST-1 assay; format: cell-based; conditions: bt-474, 48 h
[18] = biological target: Amyloid-beta precursor protein (Homo sapiens) (UniProt P05067); assay: Neuroprotective activity in differentiated human SH-SY5Y cells assessed as decrease in amyloid beta (1 to 42)-induced neurotoxicity incubated overnight prior to amyloid beta (1 to 42)-stimulation measured after 48 hrs by WST-1 assay; format: functional, cell-based
[19] = biological target: Heat shock protein HSP 90-beta (Homo sapiens) (UniProt P08238); assay: Inhibition of HSP90 in human BT474 cells expressing HER2 assessed as HER2 protein degradation at 0.5 to 25 uM after 24 hrs by chemiluminescence assay; format: cell-based; conditions: BT-474
Homo sapiens [20] = organism: Homo sapiens; assay: Cytoprotective activity in human Friedreich's ataxia lymphocytes assessed as reduction in DEM-induced oxidative stress preincubated for 16 hrs prior to DEM-stimulation measured after 6 hrs by trypan blue exclusion assay; format: functional; summary of the method: as §2
[21] = Cytotoxicity against human Friedreich's ataxia lymphocytes at 5 to 20 uM after 48 hrs by WST-1 assay

Heat shock protein HSP 90-beta (Homo sapiens), sequence (P08238 whole entry): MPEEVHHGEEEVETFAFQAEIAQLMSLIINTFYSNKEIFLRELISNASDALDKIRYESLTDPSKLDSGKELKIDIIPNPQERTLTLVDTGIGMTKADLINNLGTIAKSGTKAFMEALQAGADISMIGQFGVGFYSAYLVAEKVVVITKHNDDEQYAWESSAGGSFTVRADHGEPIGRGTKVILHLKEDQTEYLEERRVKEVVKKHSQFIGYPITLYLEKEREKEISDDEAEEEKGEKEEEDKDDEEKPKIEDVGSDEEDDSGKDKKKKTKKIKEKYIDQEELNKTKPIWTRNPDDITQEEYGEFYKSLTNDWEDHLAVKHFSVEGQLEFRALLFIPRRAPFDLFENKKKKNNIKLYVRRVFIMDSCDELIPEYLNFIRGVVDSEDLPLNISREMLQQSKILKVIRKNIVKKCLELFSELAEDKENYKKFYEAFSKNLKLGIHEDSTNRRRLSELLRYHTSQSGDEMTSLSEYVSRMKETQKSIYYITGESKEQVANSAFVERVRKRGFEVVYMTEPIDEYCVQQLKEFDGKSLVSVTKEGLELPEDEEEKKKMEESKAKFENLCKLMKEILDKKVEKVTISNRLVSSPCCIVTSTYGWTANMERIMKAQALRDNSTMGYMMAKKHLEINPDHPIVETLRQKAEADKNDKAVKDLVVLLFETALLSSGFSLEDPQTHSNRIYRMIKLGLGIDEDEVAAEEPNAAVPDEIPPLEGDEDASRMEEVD
Amyloid-beta precursor protein (Homo sapiens), sequence (P05067 whole entry): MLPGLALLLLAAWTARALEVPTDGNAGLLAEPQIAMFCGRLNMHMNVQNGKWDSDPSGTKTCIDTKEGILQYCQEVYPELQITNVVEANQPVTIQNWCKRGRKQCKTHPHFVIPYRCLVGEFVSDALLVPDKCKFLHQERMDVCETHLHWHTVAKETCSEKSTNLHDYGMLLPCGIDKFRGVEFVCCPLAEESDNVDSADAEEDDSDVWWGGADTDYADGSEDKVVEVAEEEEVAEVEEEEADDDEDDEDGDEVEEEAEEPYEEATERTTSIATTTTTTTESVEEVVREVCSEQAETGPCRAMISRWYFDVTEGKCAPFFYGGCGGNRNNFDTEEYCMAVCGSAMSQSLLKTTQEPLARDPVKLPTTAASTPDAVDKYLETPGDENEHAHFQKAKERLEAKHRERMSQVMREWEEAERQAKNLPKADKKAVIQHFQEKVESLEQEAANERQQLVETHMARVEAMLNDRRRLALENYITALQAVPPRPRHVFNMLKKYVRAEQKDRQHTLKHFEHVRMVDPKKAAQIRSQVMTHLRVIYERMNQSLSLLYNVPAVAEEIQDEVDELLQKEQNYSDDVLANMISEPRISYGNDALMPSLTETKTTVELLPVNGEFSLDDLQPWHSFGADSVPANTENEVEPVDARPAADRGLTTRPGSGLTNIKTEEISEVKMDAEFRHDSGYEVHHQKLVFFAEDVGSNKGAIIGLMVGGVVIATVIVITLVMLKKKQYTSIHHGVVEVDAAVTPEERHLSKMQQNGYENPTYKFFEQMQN

Compound	Activity (Homo sapiens [3])	Activity (Homo sapiens [4]) [%]	Activity [5] [%]	Activity [6] [%]	Activity [7] [%]	Activity (Homo sapiens [8])	Activity (Homo sapiens [9]) [%]	Activity [10] [%]	Activity (Homo sapiens [11]) [%]	Activity (Homo sapiens [12]) [%]	also measured
COC1=C2C[C@@H](C)C[C@H](OC)[C@H](O)[C@@H](C)/C=C(\C)[C@H](OC(N)=O)[C@@H](OC)/C=C\C=C(/C)C(=O)NC(=CC1=O)C2=O [GELDANAMYCIN]											Activity (BT-474 [1]): Toxic; Activity [2]: Toxic
CCCCCCCCCCCCCC1=C(OC)C(=O)C=C(NCCCCCC)C1=O	Dose-dependent effect	61	66	50	80	Active	56	20	14	70	
CCCCCCCCCCCCCC1=C(O)C(=O)C=C(NCCCCCC)C1=O		27	43	22	65	Active	43	18	2	38	
COC1=C2CCCCCCCCCCCCCCCNC(=CC1=O)C2=O	Dose-dependent effect	72	83	69	92		80	36	29	83	Activity (Homo sapiens [13]): Active; Activity [14]: Non-toxic; Activity (Homo sapiens [15]): Dose-dependent effect; inhibition [16]: inactive; Activity (BT-474 [17]): Non-toxic; Activity [18]: Dose-dependent effect; inhibition [19]: inactive; Activity (Homo sapiens [20]): Dose-dependent effect; Activity [21]: Non-toxic
